ChEMBL document CHEMBL2046346, “Discovery of phenylpropanoic acid derivatives containing polar functionalities as potent and orally bioavailable G protein-coupled receptor 40 agonists for the treatment of type 2 diabetes” (J Med Chem, 2012)
Calls of active or inactive are those of the source. No cut-off for these calls is given here.

Assays:
[1] = Cytotoxicity against human HepG2 cells assessed as intracellular ATP level at 10 uM after 24 hrs by ATPlite assay relative to control; assay type: cell-based; settings: read-out: Activity
Outline: (§1)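 HepG2 cells seeded 2 × 10^4/well, treated 1 day in DMEM with 0.5% FBS, 2 mM L-glutamine, 1 mM pyruvate. ATP measured by ATPlite luminescence; % of 1% DMSO control (RLU ratio ×100), n = 3.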

[2] = Lipophilicity, log D of the compound by RP-HPLC analysis; assay type: physicochemical
HepG2 [3] = experiment: Induction of apoptosis in human HepG2 cells assessed as caspase 3/7 activity at 10 uM after 24 hrs by caspase Glo assay relative to staurosporine; assay type: cell-based; settings: hepg2, 24 h
Outline: (§2)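 HepG2 cells seeded 2 × 10^4/well, treated 1 day in DMEM with 0.5% FBS, 2 mM L-glutamine, 1 mM pyruvate. Caspase-Glo 3/7 luminescence; activity = (compound − 1% DMSO)/(30 μM staurosporine − 1% DMSO) ×100, n = 3.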

Rattus norvegicus [4] = experiment: Induction of hypoglycemia in fasted Sprague-Dawley rat assessed as increase in insulin secretion level at 30 mg/kg, po after 30 mins; settings: in vivo, 0.5 h
HepG2 [5] = experiment: Induction of apoptosis in human HepG2 cells assessed as caspase 3/7 activity at 30 uM after 24 hrs by caspase Glo assay relative to staurosporine; assay type: cell-based; settings: hepg2, 24 h; outline: as §2
Rattus norvegicus [6] = experiment: Toxicity in rat assessed as adverse effect at 15 to 150 mg/kg, po after 4 weeks; assay type: organism-based; set-up: dose 15-150 mg/kg, route oral; settings: in vivo, 672 h
Outline: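 Normal rats dosed orally at 15, 50 and 150 mg/kg for 4 weeks; adverse effects recorded.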

[7] = target: T1, Free fatty acid receptor 1 (Homo sapiens, UniProt O14842); experiment: Agonist activity at human GPR40 receptor expressed in CHO cells assessed as increase in intracellular calcium level for 90 secs by FLIPR assay in the presence of 0.1% BSA; assay type: functional, cell-based
Outline: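 CHO dhfr cells stably expressing human GPR40 plated overnight, loaded 60 min at 37 °C with Fluo 4 AM (2.5 μg/mL), 2.5 mmol/L probenecid, 0.1% fatty acid-free BSA. Ca2+ rise after compound addition read 90 s; response scaled between vehicle (0%) and 10 μM γ-linolenic acid (100%).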

Rattus norvegicus [8] = experiment: Insulinotropic activity in po dosed fasted Wistar fatty rat assessed as decrease in blood glucose level administered 30 mins prior to glucose-challenge by oral glucose tolerance test relative to vehicle treated control; assay type: functional, organism-based
Outline: (§3)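 Thirteen-week-old female Wistar fatty rats, overnight fasted, grouped on body weight, PG, TG, NEFA (n = 6). Oral dose (0.1–1 mg/kg, 0.5% methylcellulose vehicle) 30 min before oral glucose 1 g/kg; tail-vein blood at 0, 10, 30, 60, 120 min; plasma glucose by analyzer, insulin by RIA.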

Rattus norvegicus [9] = experiment: Insulinotropic activity in po dosed fasted Wistar fatty rat assessed as increase in insulin secretion administered 30 mins prior to glucose-challenge by oral glucose tolerance test relative to vehicle treated control; assay type: functional, organism-based; outline: as §3
[10] = target: T1, Free fatty acid receptor 1; experiment: Displacement of 3-[4-({2',6'-dimethyl-6-[(4-[3H])phenylmethoxy]biphenyl-3-yl}methoxy)phenyl] propanoic acid from human GPR40 receptor expressed in CHO cell membrane after 90 mins by liquid scintillation counting in the presence of 0.2% BSA; assay type: cell membranes
Outline: (§4)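 Membranes from CHO lines stably expressing human or rat GPR40, buffer 25 mmol/L Tris-HCl pH 7.5, 5 mmol/L EDTA, protease inhibitors, 0.05% CHAPS, 0.2% fatty-acid-free BSA. Tritiated ligand at 2 or 6 nmol/L with graded test compound, 90 min room temperature, GF/C filtration, scintillation counting. Nonspecific binding: 10 μmol/L unlabeled ligand. IC50 by nonlinear regression, Ki = IC50/(1+[L]/Kd).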

[11] = Metabolic stability in human hepatic microsomes; assay type: ADME; settings: liver microsomes, read-out: Stability
[12] = target: Free fatty acid receptor 1 (Rattus norvegicus, UniProt Q8K3T4); experiment: Displacement of 3-[4-({2',6'-dimethyl-6-[(4-[3H])phenylmethoxy]biphenyl-3-yl}methoxy)phenyl] propanoic acid from rat GPR40 receptor expressed in CHO cell membrane after 90 mins by liquid scintillation counting in the presence of 0.2% BSA; assay type: cell membranes; outline: as §4
Rattus norvegicus [13] = experiment: Insulinotropic activity in fasted Wistar fatty rat assessed as decrease in blood glucose level at 0.3 mg/kg, po administered 30 mins prior to glucose-challenge by oral glucose tolerance test relative to vehicle treated control; assay type: functional, organism-based; set-up: dose 0.3 mg/kg; outline: as §3
Rattus norvegicus [14] = experiment: Induction of hypoglycemia in fasted Sprague-Dawley rat assessed as decrease in plasma glucose level below normal fasting level at 30 mg/kg, po; assay type: organism-based; set-up: dose 30 mg/kg, route oral; settings: in vivo
Outline: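 Eight-week-old male SD rats fasted overnight, grouped by body weight (n = 6), single oral dose in 0.5% methylcellulose vehicle; tail-vein blood before and 0.5, 1, 2, 3 h after dosing; plasma glucose by analyzer, insulin by ELISA; mean ± SD.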

[15] = Cytotoxicity against human HepG2 cells assessed as intracellular ATP level at 30 uM after 24 hrs by ATPlite assay relative to control; assay type: cell-based; settings: read-out: Activity; outline: as §1

T1 sequence (O14842 whole entry): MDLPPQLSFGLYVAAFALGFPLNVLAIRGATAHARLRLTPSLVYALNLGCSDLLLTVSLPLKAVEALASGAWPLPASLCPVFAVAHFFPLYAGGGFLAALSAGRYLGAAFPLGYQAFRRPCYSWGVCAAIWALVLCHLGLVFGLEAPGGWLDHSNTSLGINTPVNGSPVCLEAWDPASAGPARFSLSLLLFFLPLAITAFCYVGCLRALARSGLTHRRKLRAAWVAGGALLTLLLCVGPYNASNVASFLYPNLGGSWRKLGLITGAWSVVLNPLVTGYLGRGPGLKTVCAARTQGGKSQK
Free fatty acid receptor 1 (Rattus norvegicus, UniProt Q8K3T4), sequence (Q8K3T4 whole entry): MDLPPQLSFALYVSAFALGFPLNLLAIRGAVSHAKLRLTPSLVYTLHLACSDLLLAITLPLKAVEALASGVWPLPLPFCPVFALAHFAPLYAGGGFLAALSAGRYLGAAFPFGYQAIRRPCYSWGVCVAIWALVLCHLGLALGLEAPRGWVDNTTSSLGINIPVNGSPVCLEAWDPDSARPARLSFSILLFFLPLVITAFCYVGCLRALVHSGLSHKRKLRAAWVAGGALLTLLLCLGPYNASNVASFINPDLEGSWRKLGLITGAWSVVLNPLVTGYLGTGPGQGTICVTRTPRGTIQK

Compound: Cc1cc(OCC2(O)CCS(=O)(=O)CC2)cc(C)c1-c1cccc(CNc2ccc(CCC(=O)O)c(F)c2)c1
- viability at 24 h, 10 µM [1]: 88.1%
- logD [2]: 2.14
- Activity (HepG2 [3]): 0.8%
- Activity (Rattus norvegicus [4]): Toxic
- Activity (HepG2 [5]): 0.5%
- Activity (Rattus norvegicus [6]): Non-toxic
- EC50 [7]: 0.029 µM
- Activity (Rattus norvegicus [8]): Dose-dependent effect
- Activity (Rattus norvegicus [9]): Dose-dependent effect
- Ki [10]: 0.019 µM
- microsomal CLint [11]: 2 µL/min/mg
- Ki [12]: 0.0045 µM
- Activity (Rattus norvegicus [13]): Active
- Activity (Rattus norvegicus [14]): Non-toxic
- viability at 24 h, 30 µM [15]: 75.9%
